Here are results for one molecule from ChEMBL document CHEMBL4261642, “Design, synthesis, and ex vivo evaluation of a selective inhibitor for retinaldehyde dehydrogenase enzymes” (Bioorg Med Chem, 2018).

The species entered for one assay is Gallus gallus. In words: Inhibition of N-terminal His6-tagged recombinant chick RALDH3 expressed in Escherichia coli BL21(DE3) cells at 250 nM using RAL as substrate assessed as Km preincubated for 20 mins followed by substrate addition and measured after 30 mins in presence of NADH by fluorescence assay (reference value: 84.45 +/- 30.99 microM).
The target in assay [1] is T1, Retinal dehydrogenase 2 (Gallus gallus, UniProt O93344).
T1 sequence (O93344 whole entry): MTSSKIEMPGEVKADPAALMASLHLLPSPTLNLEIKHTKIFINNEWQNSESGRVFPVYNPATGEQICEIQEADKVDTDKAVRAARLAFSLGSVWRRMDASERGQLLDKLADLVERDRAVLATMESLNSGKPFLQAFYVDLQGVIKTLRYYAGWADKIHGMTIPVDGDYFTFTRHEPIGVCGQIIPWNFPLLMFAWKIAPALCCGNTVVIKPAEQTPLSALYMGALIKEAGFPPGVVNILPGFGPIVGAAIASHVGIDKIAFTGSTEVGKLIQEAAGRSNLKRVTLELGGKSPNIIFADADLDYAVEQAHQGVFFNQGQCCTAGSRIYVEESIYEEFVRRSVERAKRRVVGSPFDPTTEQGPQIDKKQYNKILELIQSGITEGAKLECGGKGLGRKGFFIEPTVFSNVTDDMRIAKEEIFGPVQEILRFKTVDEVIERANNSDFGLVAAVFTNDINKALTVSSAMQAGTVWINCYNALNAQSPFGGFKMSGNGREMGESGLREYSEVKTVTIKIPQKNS
As to the kind of experiment: Inhibition of RALDH2 in living intact choroid isolated from 4 day recovering chick eyes assessed as inhibition of ATRA synthesis after 24 hrs in presence of […].

For another assay, the system named is HEK293. In words: Cytotoxicity against doxycycline-inducible chicken RALDH2 expressing HEK293 cells by measuring DNA content after 24 hrs in presence of proteinase K by Pico-green dye-based fluorescence assay. In kind it is functional, cell-based. To be noted: Homo sapiens, HEK293, 24 h. An outline of the steps: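 Doxycycline-induced (Dox)RALDH2-eGFP HEK293 cells treated with compound in low-serum DMEM. Homogenate aliquots taken before ultracentrifugation were digested with proteinase K (0.05% w/v in 10 mM EDTA, 0.1 M sodium phosphate pH 6.5) at 60°C overnight. DNA measured by PicoGreen fluorescence. Toxicity curves span 0.01–50 μM over 24 h. Two experiments, n = 5 per concentration.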

In assay [2] the target is T2, Aldehyde dehydrogenase 1A1 (Gallus gallus, UniProt P27463).
T2 sequence (P27463 whole entry): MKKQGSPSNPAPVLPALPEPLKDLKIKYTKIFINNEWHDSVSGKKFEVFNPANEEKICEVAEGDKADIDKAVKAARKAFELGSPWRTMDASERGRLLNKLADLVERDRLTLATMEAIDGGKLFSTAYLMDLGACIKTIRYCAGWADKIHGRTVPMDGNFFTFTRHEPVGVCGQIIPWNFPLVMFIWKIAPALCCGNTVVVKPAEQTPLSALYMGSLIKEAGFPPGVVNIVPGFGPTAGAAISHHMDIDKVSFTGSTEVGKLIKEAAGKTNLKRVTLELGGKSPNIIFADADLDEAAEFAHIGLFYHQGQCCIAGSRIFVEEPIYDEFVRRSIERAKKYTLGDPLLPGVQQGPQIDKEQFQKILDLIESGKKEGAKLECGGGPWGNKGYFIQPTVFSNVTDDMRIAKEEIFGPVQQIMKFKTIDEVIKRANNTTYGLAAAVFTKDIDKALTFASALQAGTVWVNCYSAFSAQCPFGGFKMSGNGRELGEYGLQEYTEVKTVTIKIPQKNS
As to the kind of experiment: Inhibition of N-terminal His6-tagged recombinant chick RALDH1 expressed in Escherichia coli BL21(DE3) cells using RAL as substrate measured after 30 mins in presence of NADH by Morrison's plot analysis. In short, it runs like this: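 Ki obtained by fitting the Morrison tight-binding equation to the 20-min pre-incubation retinaldehyde/NADH fluorescence inhibition data. Inputs were enzyme concentration (RALDH1 0.358, RALDH2 0.091, RALDH3 0.355, hRALDH2 0.176 μM), substrate concentration and Km. Triplicates from 3–5 independent experiments.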

The target in assay [3] is T3, Retinal dehydrogenase 2 (Gallus gallus) (UniProt O93344).
T3 sequence (whole entry): T1 sequence (O93344 whole entry)
As to the kind of experiment: Inhibition of N-terminal His6-tagged recombinant chick RALDH2 expressed in Escherichia coli BL21(DE3) cells at 250 nM using RAL as substrate assessed as remaining activity preincubated for 10 mins followed by all-trans-retinaldehyde and substrate addition measured after 30 mins in presence of NAD+ by fluorescence assay. An outline of the steps:
(§1)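 Chick RALDH2 (91 nM) pre-incubated with 250 nM inhibitor for 0–80 min at 37°C, alone or with 250 μM retinaldehyde or 250 μM NAD+. Reaction then started with the missing substrate and/or cofactor (250 μM retinaldehyde, 4 mM NAD), 30 min at 37°C. Fluorimetric NADH; % activity remaining. Triplicates.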

Assay [4] concerns the target T1, Retinal dehydrogenase 2. In words: Inhibition of RALDH2 in choroidal cytosol fraction from 4 day recovering chick assessed as inhibition of ATRA synthesis pre-incubated for 20 mins followed by […] addition and measured after 30 mins by HPLC analysis.
Assay [5] has as its target T3, Retinal dehydrogenase 2 (Gallus gallus). As to the kind of experiment: Inhibition of N-terminal His6-tagged recombinant chick RALDH2 expressed in Escherichia coli BL21(DE3) cells at 250 nM using RAL as substrate assessed as remaining activity preincubated for 20 mins followed by all-trans-retinaldehyde and substrate addition measured after 30 mins in presence of NAD+ by fluorescence assay. An outline of the steps: as §1

Assay [6] shares this target. In words: Inhibition of N-terminal His6-tagged recombinant chick RALDH2 expressed in Escherichia coli BL21(DE3) cells at 50 nM using RAL as substrate assessed as remaining activity preincubated for 20 mins followed by compound washout by ultrafiltration and subsequent addition of substrate and measured after 30 mins in presence of NADH by fluorescence assay (reference value: 100.0 +/- 11.57%). In short, it runs like this: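 Chick RALDH2 (91 nM) pre-incubated 20 min with 0–50 nM inhibitor. Unbound inhibitor removed by ultrafiltration before adding 250 μM retinaldehyde and 4 mM NAD+, 30 min at 37°C. NADH measured fluorimetrically. Activity expressed as % of vehicle. Triplicates; one-way ANOVA with Bonferroni test.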

Assay [7] concerns the target T1, Retinal dehydrogenase 2. In words: Inhibition of N-terminal His6-tagged recombinant chick RALDH2 expressed in Escherichia coli BL21(DE3) cells up to 500 nM using RAL as substrate preincubated up to 40 mins followed by substrate addition and measured after 30 mins in presence of NADH by fluorescence assay. An outline of the steps: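 Chick RALDH2 pre-incubated 10, 20 and 40 min with 0–500 nM inhibitor, then assayed with retinaldehyde/NAD+ by fluorimetric NADH. kobs taken from linear regression of log % activity remaining versus pre-incubation time. KI and kinact obtained by nonlinear regression of kobs versus inhibitor concentration.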

For assay [8], the target named is T3, Retinal dehydrogenase 2 (Gallus gallus). As to the kind of experiment: Inhibition of RALDH2 in living intact choroid isolated from 4 day recovering chick eyes assessed as inhibition of ATRA synthesis at 1 uM after 24 hrs in presence of […].

As usually defined, the Km is the concentration of substrate that gives half-maximal velocity. As a reminder, the EC50 is the concentration giving half of the maximal effect. The term IC50 denotes the concentration that gives 50% inhibition. What is called Ki is a dissociation constant, usually derived from enzyme kinetics or from competition with a known ligand. The inhibition is the share of the control response that was lost under treatment. `CC1=C(/C=C/C(C)=C/C=C/C(C)=C/C(=O)C(Cl)Cl)C(C)(C)CCC1`: the Michaelis constant (Km) in the assay listed under Gallus gallus was found to be 46.1 µM. Besides, on Retinal dehydrogenase 2 [1], the EC50 worked out at 120 nM. Moreover, the IC50 with HEK293 is 2940 nM; at Retinal dehydrogenase 2 [4], 53.6 nM. Moreover, the Ki in [2] amounted to 194 nM; on Retinal dehydrogenase 2 [7] it was 128 nM. The Activity in assay [3] was found to be 30.4%; in assay [5], 27.8%; in [6] it was 23%. Moreover, in assay [8], the inhibition came out at 42%.
